Screening data deposited in PubChem by several laboratories.
KLK5 inh = blocks human kallikrein 5 protease activity; Q9Y337; recombinant hK5, fluorogenic AMC substrate cleavage; inhibition, % at 5 µM; 0.59% of 210,000 active;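 active = inhibition of 40% or more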;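 also: 0% = enzyme controls without compound and 100% = no-enzyme blanks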
EP2 antag = blocks the human prostaglandin E2 receptor EP2. inhibition, % at 25 µM. P43116. 0.52% of 260,000 active. C6 glioma cells expressing human EP2, cAMP TR-FRET; cells stimulated with saturating PGE2;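 active = percent inhibition above 40 after rounding to a whole number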;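 also: rat C6 glioma host cells with rolipram phosphodiesterase inhibitor present; the protocol text gives 20 µM as final concentration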
Thrombin inh = inhibitors of human thrombin; 0.26% of 220,000 active; inhibition, % at 5 µM; P00734; alpha-thrombin, Boc-VPR-AMC fluorogenic substrate cleavage;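 active = inhibition at or above 40%; inactive = inhibition below 40%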;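 also: 0% = enzyme with no compound and 100% = wells without enzyme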
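signal = AMC fluorescence, 355/460 nm | material = human alpha-thrombin enzyme | control set = enzyme without compound as high, wells lacking enzyme as low | times = reaction at room temperature | read-out basis = percent inhibition scaled between no-compound controls and no-enzyme blanks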
EP2 mod = EP2 receptor (human) modulation | EP2-expressing cells, cAMP HTRF FRET, PGE2 co-stimulation | induction, % at 25 µM | P43116 | 0.83% of 260,000 active;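 active = compounds whose cAMP rise, as percent of the full-agonist control response, exceeds 60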;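 also: rat C6 glioma line stably carrying human EP2 under a CMV promoter; the protocol text gives 20 µM as final concentration; 100% = response of wells given 1 µM PGE2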
FXIa inh 1536 = factor XIa (human) inhibition. P03951. purified FXIa, Boc-Glu-Ala-Arg-AMC fluorogenic substrate. inhibition, % at 5 µM. 0.14% of 220,000 active. AID 798;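 active = inhibition of at least 40%; inactive = inhibition below 40%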;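 also: fluorescence of freed AMC excited at 355 nm; 0% = enzyme without compound and 100% = no enzyme blank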
FXIIa inh 1536 = factor XIIa (human) inhibition | purified FXIIa, Boc-QGR-AMC fluorogenic substrate, 2 h | inhibition, % at 5 µM | 0.3% of 220,000 active; in the data active = inhibition above about 40%;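 also: 0% = enzyme with no compound and 100% = blank without enzyme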
Target sequence (P00748 20-372 limits assumed): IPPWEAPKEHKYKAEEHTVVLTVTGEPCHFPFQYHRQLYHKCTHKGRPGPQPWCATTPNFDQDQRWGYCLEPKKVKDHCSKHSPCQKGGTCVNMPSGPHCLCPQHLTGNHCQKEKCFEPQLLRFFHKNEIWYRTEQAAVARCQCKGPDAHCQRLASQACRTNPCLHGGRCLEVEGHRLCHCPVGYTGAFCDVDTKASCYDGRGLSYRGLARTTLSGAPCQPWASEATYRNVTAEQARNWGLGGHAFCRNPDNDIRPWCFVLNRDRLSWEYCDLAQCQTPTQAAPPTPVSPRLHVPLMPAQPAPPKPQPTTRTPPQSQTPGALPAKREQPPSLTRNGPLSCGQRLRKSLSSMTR
Target sequence (P00748 373-615 limits assumed): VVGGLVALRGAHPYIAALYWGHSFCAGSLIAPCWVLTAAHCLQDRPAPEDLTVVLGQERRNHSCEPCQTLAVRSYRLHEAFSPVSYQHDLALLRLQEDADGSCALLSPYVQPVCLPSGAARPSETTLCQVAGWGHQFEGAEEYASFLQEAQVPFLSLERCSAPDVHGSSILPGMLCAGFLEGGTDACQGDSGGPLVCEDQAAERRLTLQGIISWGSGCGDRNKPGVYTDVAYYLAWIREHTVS
Starred values were filed as active, the others as inactive; / = no result given; ! = not active in a repeat. This is a sample that favours compounds with a hit; in the whole collection about 2.1% have one here.

SMILES	KLK5 inh	EP2 antag	Thrombin inh	EP2 mod	FXIa inh 1536	FXIIa inh 1536
O=C(O)C[C@H]1OCC=C2CN3CC[C@]45C6=CC(=O)C(=O)C([N+](=O)[O-])=C6N[C@H]4[C@H]1[C@H]2C[C@H]35	/	41.4*	/	-8.8	/	/
CC(=O)C1CCC2C3CCC4C[C@H](O)CCC4(C)C3C[C@H](O)C12C (stereo partly specified)	/	12.2	/	-12.6	/	/
COc1cccc(CN2CCN(C(=O)Cc3ccc(F)cc3)[C@@H](C)C2)c1	/	/	/	-24.7	/	/
CCCOc1c(CN2C3CCC2CC(O)(c2ccccc2F)C3)cccc1OC (stereo unspecified)	/	5.3	/	-29.5	/	/
CNCCc1ccc(O)c(O)c1	/	13.4	/	70.8*	/	/
C/C=C(/C)C(=O)O[C@H]1CC[C@@]2(C)[C@@H]3CC[C@H]4[C@]5(O)C[C@H](O)[C@@]6(O)[C@@H](CN7C[C@@H](C)CC[C@H]7[C@@]6(C)O)[C@]5(O)C[C@@]42O[C@]13O	/	5.7	/	3.1	/	/
O=C(Nc1ccc([As](=O)(O)O)cc1)Nc1cccc(Cl)c1Cl	/	57.6*	/	1.8	/	/
COc1cc2c(cc1OC)[C@@]13CCN4C=C5CCO[C@H]6CC(=O)N2[C@H]1[C@H]6[C@H]5C[C@H]43	/	53.3*	/	-8.8	/	/
O=S(=O)(O)/C(=C\c1ccccc1)c1ccccc1 (tested in a mixture with another compound)	/	46.0*	/	26.1	/	/
C=Cn1cc(CN(CCc2ccccc2)Cc2cccs2)c(C)n1	/	1.9	/	68.6*	/	/
C=CCOc1c(CN2C3CCC2CC(O)(c2ccc(OC)cc2)C3)cccc1OC (stereo unspecified)	/	-0.1	/	-20.1	/	/
CCOC(=O)c1ccc2[nH]c(-c3ccc(S(=O)(=O)F)cc3)cc(=O)c2c1	-10.7	50.6*!	4.7	-13.0	5.5	2.9
CCn1ncc(CN(CCc2ccccc2)Cc2cccs2)c1C	/	2.1	/	44.3	/	/
COc1cc(CN2CCN(C(=O)COc3ccc(C)cc3)CC2)cc(OC)c1OC	/	19.6	/	3.5	/	/
Cn1nc(CC(=O)N2CCCCC2CN2CCCC2)c2ccccc2c1=O (stereo unspecified)	/	5.7	/	-33.3	/	/
O.O.[NH-]C1(C(=O)O)CCCC1.[NH-]C1(C(=O)O)CCCC1.[Ni+2]	/	47.4*	/	26.4	/	/
Cc1ccc(-c2nc(C)sc2CC(=O)N2CCCCC2CN2CCCC2)c(C)c1 (stereo unspecified)	/	6.6	/	-52.3	/	/
CN(C)C(=O)Oc1ccc(-c2cn3cc(Cl)ccc3n2)cc1	44.1*	5.8	27.0	-32.8	4.0	10.2
C[C@@H]1O[C@H](O[C@H]2C[C@@H](O)[C@]3(CO)[C@@H]4[C@@H](O)C[C@]5(C)[C@@H](C6=CC(=O)OC6)CC[C@@]5(O)[C@H]4CC[C@@]3(O)C2)[C@@H](O)[C@H](O)[C@H]1O	/	42.5*	/	14.3	/	/
CCCCCCOC(=O)c1ccccc1N	2.6	7.8	-0.2	63.9*	-1.8	7.9
CN(C)C(=O)Oc1cccc(-c2cn3cc(Cl)ccc3n2)c1	-14.7	5.8	-7.2	-47.3	-1.4	2.0
C/C(N[O-])=C(\C)[N+]([O-])=[Rh][Cl].CC(=N\[O-])/C(C)=N/[O-].c1ccc([PH+](c2ccccc2)c2ccccc2)cc1	/	41.0*	/	26.5	/	/
NCC(=O)c1ccccc1	/	10.3	/	26.1	/	/
COc1cc2c(cc1OC)C13CCN4CC5=CCOC6CC(=O)N2C1C6C5CC43 (stereo unspecified) (tested in a mixture with another compound)	3.9	9.7	0.3	7.9	11.7	8.0
CNC(C(=O)c1ccccc1)C(OC)c1ccccc1 (stereo unspecified)	-7.6	10.6	1.0	18.4	-2.3	5.8
C=CCOc1c(CN2C3CCC2CC(O)(c2nccn2C)C3)cccc1OC (stereo unspecified)	/	6.6	/	-19.0	/	/
C[CH2][Hg][S]c1ccccc1C(=O)O	/	114.8*	/	-37.8	/	/
COc1ccc(C(=O)O[C@@H]2CC[C@@]3(C)[C@@H]4CC[C@@H]5[C@@]6(O)C[C@@H](O)[C@@]7(O)[C@@H](CN8C[C@H](C)CC[C@H]8[C@]7(C)O)[C@]6(O)C[C@@]53O[C@@]42O)cc1OC	/	45.5*	/	4.0	/	/
CC(=O)[O][Hg][c]1ccccc1	/	113.1*	/	-40.4	/	/
